Dynein cargo inh – inhibitors of GR-EGFP nuclear translocation, primary screen, dynein cargo transport inhibitor project, imaging, high-content, 3617.4 mouse cells. actives 0.47% (n = 220,000). AID 1381, 2008. z-score, hits read low. test concentration mostly 20 µM; stimulated with dexamethasone, 1 µM; stronger effect = lower value;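 active = plate z-score of nuclear minus cytoplasmic receptor signal below a set negative limit, without overly bright fluorescence or cell loss, cut at about -3.5 in these data, passing the limit was not always enough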;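 note: z-score of nuclear minus cytoplasmic ring GR-EGFP intensity difference per well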
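Buffer or medium – tet-free medium with charcoal-stripped serum · Signal – automated 10x imaging of fixed Hoechst-stained cells · Also added – dexamethasone agonist, 1.0 µM final, for 30 min · Incubation – induction 48 h, compound 1 h, agonist 30 min · Read-out – GR-EGFP nuclear translocation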
L major viab – Leishmania major promastigote growth inhibition, primary screen. Leishmania major promastigotes, resazurin fluorescence viability. inhibition, % at 10 µM. actives 9% (n = 200,000). AID 1063, 2008; in the data active = inhibition above about 50%;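 note: promastigotes grown with compound for 44 hours at 28 °C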
T cruzi repl – inhibitors of intracellular T. cruzi growth, primary screen, luminescence, NIH3T3 host cells. T. cruzi beta-gal in NIH3T3, 90 h. inhibition, % (concentration not given with the values). actives 1.4% (n = 300,000);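 active = mean inhibition across valid replicates above about 55%, limit read from the data; inconclusive = mean below that limit but half or more replicates reach it; inactive = mean below it, under half of replicates reach it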;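 note: signal also drops with host cell toxicity which is not excluded here; 0% = plate median of DMSO wells and 100% = zero luminescence signal; higher percent means less beta-gal luminescence so fewer parasites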
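Test system: β-gal T. cruzi (Tulahuen C4) inside NIH/3T3 cells / Quantity: 5,000 cells/well / Measured by: luminescence from GalScreen with 0.05% NP40, read after 60 min / Medium: DMEM plus 2% FBS / Measure: parasite load inhibition, % / Reagent: Tulahuen C4 trypomastigotes, 5000/well / Schedule: co-culture of at least 90 h after 3 h attachment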
UPR XBP1 act – activators of adaptive XBP1 UPR arm, primary screen, cell-based, CHO-XBP1 luciferase reporter, luminescence, uHTS; IRE1-XBP1 UPR activation; percent of tunicamycin response, DMSO as zero; actives 0.33% (n = 330,000); activation, % at 20 µM;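 active = versus positive control, 20 µM dose yields 30% or more activation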;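 note: 100% = tunicamycin at 10 µg/mL and 0% = DMSO only wells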
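Test system: CHO-XBP1 luciferase reporter cells | Buffer or medium: Serum-containing F12 medium, 10% FBS | Schedule: 6 h compound exposure at 37 °C, 5% CO2 | Detection: Steady-Glo luciferase glow luminescence, 10 min after reagent addition | Read-out basis: Activation, % of tunicamycin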
CHOP inh – inhibitors of CHOP promoter induction, primary screen, cell-based, unfolded protein response, luciferase reporter; CHO-K1 CHOP-promoter luciferase, tunicamycin-induced, 15-18 h; actives 3.8% (n = 220,000); inhibition, % at 10 µM; AID 2732, 2010;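 active = compounds that reduced the stress-induced luciferase reporter signal by more than about 70% of percent inhibition, limit read from the data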;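 note: 0% = tunicamycin plus vehicle and 100% = wells without tunicamycin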
CHOP UPR activ – activators of apoptotic CHOP UPR arm, primary screen, cell-based, CHO-CHOP luciferase reporter, luminescence, uHTS. activation, % at 10 µM. UPR activation; percent of tunicamycin response over DMSO baseline. actives 0.34% (n = 330,000). AID 449763, 2010;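 active = at 10 µM dose, activation of 40% or more, normalized to positive control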;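 note: 100% = tunicamycin at 10 µg/mL and 0% = DMSO alone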
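Dosing – one dose, 10 µM in 0.5% DMSO · System – CHO-CHOP cells, stable luciferase reporter of PERK-eIF2a-CHOP signalling · Input – 500 cells/well · Control set – tunicamycin 10 µg/mL final as positive, DMSO-only wells as negative · Timing – 6 h compound treatment, 37 °C · Measure – % activation vs tunicamycin · Technique – luminescence read with Steady-Glo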
Active calls of the source: *; ? = inconclusive; / = not tested or not shown. The full list was thinned out, with hits kept by preference.

SMILES	Dynein cargo inh	L major viab	T cruzi repl	UPR XBP1 act	CHOP inh	CHOP UPR activ
CCC(C)N1C(=O)/C(=C\c2cc3c4c(c2)CCCN4CCC3)C(=O)NC1=S (centres undefined)	-0.69	98*	-14	-4	-62	25
COc1cc2c(cc1/C=C/[N+](=O)[O-])OCO2	-2.8	100*	51	/	93*	/
CC(C)c1ccc(C2N3CCCN23)cc1 (centres undefined)	-0.73	-9	-24	-1	4	3
CCN(CC)CCCN=C(C)c1c(O)n(C2CCCCC2)c(=O)[nH]c1=O	-1.1	93*	65*	0	6	14
Cc1cc(Br)c(NC(=O)CN2CC=C(c3ccccc3)CC2)c(Br)c1	-1.5	0	72*	-3	37	4
CCNc1cc(N2CCN(C)CC2)ccc1[N+](=O)[O-]	0.61	8	37	1	12	-2
COc1cc2nc(N3CCN(C(=O)c4ccco4)CC3)nc(N)c2cc1OC	0.25	100*	13	-10	28	5
CN1CCN(c2ccc(S(=O)(=O)C(F)(F)F)cc2[N+](=O)[O-])CC1	-0.79	51*	25	2	11	3
Cc1ccc(CN2CCN(Cc3ccccc3)CC2)cc1	-0.97	19	59*	-2	25	0
OCC1(CO)COC(c2cccnc2)N1 (centres undefined)	-0.49	-6	-4	-2	18	0
COc1ccccc1-n1c(-c2cccs2)nc2ccccc2c1=O	1.3	15	-5	3	-7	1
C[C@@H]1CC2C3CC=C4C[C@@H](O)CC[C@]4(C)C3CC[C@]2(C)[C@H]1O (some centres undefined)	/	/	/	1	/	0
CCCCN1C(=O)/C(=C/c2ccc(N3CCCCCC3)cc2)C(=O)NC1=S	-0.16	59*	-9	-1	1	14
COc1ccc(C(=O)C2CCCN(C3CSCCSC3)C2)c(C)c1 (centres undefined)	0.83	97*	8	3	26	-1
CC(=O)N1CCC(N2CCCC(C(=O)c3cccc(Cl)c3)C2)CC1 (centres undefined)	1.6	92*	-2	4	-6	-1
CNc1ccc2nc3ccccc3[n+](C)c2c1	/	/	59*	-6	/	2
CN1CCN(c2cc(N3CCCCCC3)c(F)cc2[N+](=O)[O-])CC1	-0.19	99*	13	4	18	2
CN(C)c1ccc(C(=O)c2ccc(N(C)C)cc2)cc1	-0.38	-1	-44	7	20	3
CCOC(=O)C1(CCOc2ccccc2)CCN(Cc2cccc(O)c2)CC1	/	/	-13	-6	/	1
Cn1c(O)c(Cc2cccc(Cl)c2Cl)c(=O)n(C)c1=O	/	/	-6	0	/	2
CCCOC(=O)c1ccc(-[n+]2c(-c3ccccc3)cc(-c3ccccc3)cc2-c2ccccc2)cc1	/	/	55*	4	/	36
CCCCn1c(O)c(C(C)=NC(Cc2c[nH]c3ccccc23)C(=O)OC)c(=O)[nH]c1=O (centres undefined)	-0.25	99*	-26	1	3	0
CC(C)c1ccc(N=Cc2c(O)n(C3CC3)c(=S)[nH]c2=O)cc1	0.023	/	-37	1	84*	6
O=C(OC1CC2CCC(N2)C1C(=O)O)c1ccccc1 (centres undefined)	/	/	/	-1	/	1
CCN(CC)c1ccc(CNCCc2ccccc2F)cc1	-0.39	94*	44	-1	48	1
SMILES	Dynein cargo inh	L major viab	T cruzi repl	UPR XBP1 act	CHOP inh	CHOP UPR activ
O=C1NC(=O)C2(Cc3ccccc3N3CCOCC32)C(=O)N1c1ccccc1 (centres undefined)	-0.39	92*	3	0	8	-1
CN1CCC(N(C)c2ncnc3ccc(Br)cc23)CC1	0.29	52*	/	/	13	/
Fc1ccc2c(c1)nnn2C1CCN(Cc2ccccc2)CC1	-0.66	75*	-4	0	-14	2
Cc1cccn2c(=O)c3c(nc12)N1CCc2ccccc2C1C1(C3)C(=O)NC(=O)N(C)C1=O (centres undefined)	1.1	50*	14	0	25	1
CN1C(=O)C(=Cc2ccccc2OCc2ccc(Cl)cc2)C(=O)N(C)C1=O	-0.7	37	-4	4	-37	7
NC(Cc1ccc(N(CCCl)CCCl)cc1)C(=O)O (centres undefined)	/	/	/	/	-8	/
COc1cc(OC)c(OC)cc1CN1CCN(C(=O)Cc2ccccc2)CC1	/	/	3	-4	/	0
CCCCn1c(O)c(C(C)=Nc2ccc(OCC)cc2)c(=O)[nH]c1=O	-0.22	20	9	3	95*	0
O=C1NC(=O)N(c2ccc3c(c2)OCO3)C(=O)/C1=C/c1ccsc1	0.71	0	-22	0	9	-2
CCOC(=O)c1c(NS(=O)(=O)c2ccccc2)n(CCCOC)c2nc3ccccc3nc12	-0.77	96*	4	1	-16	2
Cc1ccc(-c2nc(N(C)C3CCN(C)CC3)c3ccccc3n2)cc1	3.5	99*	?	2	12	1
CCCc1c(C)nc(-c2ccc(C)cc2)nc1OC(=O)N(C)C	-0.66	/	-8	2	-31	-1
Clc1cc(Cl)cc(NC2=NCCS2)c1	0.0056	/	/	-1	3	2
CCC(=NCc1ccco1)c1c(O)n(C2CCCCC2)c(=O)[nH]c1=O	0.39	60*	18	1	44	-1
NCC(CP(=O)(O)O)c1ccc(Cl)cc1 (centres undefined)	/	/	/	/	-6	/
CC(C)C(=O)NC(Oc1ccccc1Cl)C(Cl)(Cl)Cl (centres undefined)	-0.17	0	0	-2	12	1
O=C(O)c1cccc2nc3ccccc3nc12	-0.1	100*	18	-2	40	-2

Screens as filed in PubChem.
